Experiment [1] concerns the target T1, Mu-type opioid receptor (Homo sapiens, UniProt P35372). Kind of experiment: biochemical. It counts as cell-based, CHO.
The target in experiment [2] is T2, Kappa-type opioid receptor (Homo sapiens, UniProt P41145). Kind of experiment: biochemical. The class given is cell-based, CHO.
Experiment [3] concerns the target T3, Delta-type opioid receptor (Homo sapiens, UniProt P41143). Kind of experiment: Displacement of [3H]-naltrindole from human delta opioid receptor expressed in CHO cells after 3 hrs by scintillation counting. The class given is cell-based. Summed up: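 CHO membranes expressing human KOR or DOR incubated with radioligand and 12 compound concentrations in 1 mL 50 mM Tris-HCl, pH 7.5, at 25 °C. […] Nonspecific binding with 10 μM naloxone. Three experiments in triplicate.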

The species named for experiment [4] is Homo sapiens. Put plainly: Selectivity index, ratio of inhibition of human kappa opioid receptor to inhibition of human mu opioid receptor.
For experiment [5], the species on record is Homo sapiens. Put plainly: Selectivity index, ratio of inhibition of human delta opioid receptor to inhibition of human kappa opioid receptor.
The target in experiment [6] is T1, Mu-type opioid receptor. Kind of experiment: Agonist activity at human mu opioid receptor expressed in CHO cells assessed as stimulation of […]GTPgammaS binding after 60 mins by scintillation counting. The class given is functional, cell-based. Background: GTPγS resists hydrolysis and so accumulates on activated G proteins.
The target in experiment [7] is T1, Mu-type opioid receptor. Kind of experiment: Agonist activity at human mu opioid receptor expressed in CHO cells assessed as stimulation of […]GTPgammaS binding after 60 mins by scintillation counting relative to control. It counts as functional, cell-based.
The target in experiment [8] is T1, Mu-type opioid receptor. Put plainly: Antagonist activity at human mu opioid receptor expressed in CHO cells assessed as inhibition of DAMGO-induced […]GTPgammaS binding after 60 mins by scintillation counting. The class given is functional, cell-based.
In experiment [9] the target is T1, Mu-type opioid receptor. Kind of experiment: Antagonist activity at human mu opioid receptor expressed in CHO cells assessed as inhibition of DAMGO-induced […]GTPgammaS binding after 60 mins by scintillation counting relative to control. It counts as functional, cell-based.
For experiment [10], the target named is T2, Kappa-type opioid receptor. Kind of experiment: Agonist activity at human kappa opioid receptor expressed in CHO cells assessed as stimulation of […]GTPgammaS binding after 60 mins by scintillation counting. It counts as functional, cell-based.
Experiment [11] addresses T2, Kappa-type opioid receptor. Put plainly: Agonist activity at human kappa opioid receptor expressed in CHO cells assessed as stimulation of […]GTPgammaS binding after 60 mins by scintillation counting relative to control. The class given is functional, cell-based. In outline: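 Membranes from CHO cells stably expressing human KOR (15 μg protein per tube) or MOR (7.5 μg protein per tube). Nonspecific binding with 10 μM GTPγS. Filtration, then scintillation counting. Triplicate, at least three experiments.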

For experiment [12], the target named is T2, Kappa-type opioid receptor. Kind of experiment: Antagonist activity at human kappa opioid receptor expressed in CHO cells assessed as inhibition of U50488-induced […]GTPgammaS binding after 60 mins by scintillation counting. The class given is functional, cell-based. Summed up: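 κ antagonism: hKOR-CHO membranes incubated with compound plus 100 nM U50,488.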

Experiment [13] is filed under the species Homo sapiens. Kind of experiment: Selectivity index, ratio of inhibition of human delta opioid receptor to inhibition of human mu opioid receptor.
Experiment [14] in a line: Displacement of [3H]-naltrindole from human delta opioid receptor expressed in CHO cells after 3 hrs by scintillation counting. (In general: In a radioligand displacement assay an active substance lowers the binding of a labelled ligand.)
Experiment [15] is filed under the species Homo sapiens. Put plainly: Selectivity index, ratio of inhibition of human mu opioid receptor to inhibition of human kappa opioid receptor.
In experiment [16] the target is T3, Delta-type opioid receptor. Kind of experiment: Displacement of [3H]-naltrindole from human delta opioid receptor expressed in CHO cells at 10 uM after 3 hrs by scintillation counting. The class given is cell-based.
Experiment [17] has as its target T2, Kappa-type opioid receptor. Put plainly: Displacement of [3H]-U69,593 from human kappa opioid receptor expressed in CHO cells at 10 uM after 60 mins by scintillation counting. The class given is cell-based.

Calls of active or inactive are those of the source. The rule behind the calls is not given here. Some results are limits rather than exact numbers.

T3 sequence (P41143 whole entry): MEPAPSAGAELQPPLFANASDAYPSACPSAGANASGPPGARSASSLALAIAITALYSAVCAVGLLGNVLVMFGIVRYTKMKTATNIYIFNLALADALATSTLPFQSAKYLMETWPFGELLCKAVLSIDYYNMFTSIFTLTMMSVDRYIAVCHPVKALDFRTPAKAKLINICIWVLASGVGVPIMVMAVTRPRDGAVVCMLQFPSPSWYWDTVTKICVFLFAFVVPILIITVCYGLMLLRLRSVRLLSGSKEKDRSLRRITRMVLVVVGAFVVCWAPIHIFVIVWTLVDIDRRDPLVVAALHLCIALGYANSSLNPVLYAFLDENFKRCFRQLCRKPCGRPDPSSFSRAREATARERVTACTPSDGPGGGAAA
T2 sequence (P41145 whole entry): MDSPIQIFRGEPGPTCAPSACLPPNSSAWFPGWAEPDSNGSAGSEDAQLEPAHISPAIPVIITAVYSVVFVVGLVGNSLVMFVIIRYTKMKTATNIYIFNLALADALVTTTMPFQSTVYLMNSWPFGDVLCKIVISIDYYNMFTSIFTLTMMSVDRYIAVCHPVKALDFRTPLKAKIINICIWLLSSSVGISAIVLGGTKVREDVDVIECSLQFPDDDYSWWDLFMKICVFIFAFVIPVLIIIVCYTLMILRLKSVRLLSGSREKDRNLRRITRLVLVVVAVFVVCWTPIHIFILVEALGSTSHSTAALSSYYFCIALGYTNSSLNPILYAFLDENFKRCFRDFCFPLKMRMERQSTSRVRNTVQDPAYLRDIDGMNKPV
T1 sequence (P35372 whole entry): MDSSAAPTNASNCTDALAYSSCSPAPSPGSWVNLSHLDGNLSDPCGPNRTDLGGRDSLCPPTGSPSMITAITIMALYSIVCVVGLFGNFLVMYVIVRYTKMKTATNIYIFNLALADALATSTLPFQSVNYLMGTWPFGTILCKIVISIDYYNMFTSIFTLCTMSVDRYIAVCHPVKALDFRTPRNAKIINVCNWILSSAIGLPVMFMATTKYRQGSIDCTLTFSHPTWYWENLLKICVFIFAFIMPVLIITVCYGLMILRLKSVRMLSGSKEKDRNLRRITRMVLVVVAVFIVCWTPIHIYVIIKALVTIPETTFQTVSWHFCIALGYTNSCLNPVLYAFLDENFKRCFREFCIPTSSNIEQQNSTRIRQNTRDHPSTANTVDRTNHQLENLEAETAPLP

With `Oc1ccccc1CNc1ccc2c(c1)[C@@]13CCCC[C@H]1[C@@H](C2)N(CC1CCC1)CC3`, the Ki – broadly, the dissociation constant of the complex between target and ligand, obtained from inhibition or displacement – on Mu-type opioid receptor [1] turned out to be 1.7 nM; in experiment [2], 1.7 nM; in [3], 110 nM. The Selectivity ratio in the experiment filed under Homo sapiens [4] and in the experiment filed under Homo sapiens [5] was 65 each time. Moreover, the EC50 (usually the concentration giving half of the maximal effect) at Mu-type opioid receptor [6] came out at 38 nM; in experiment [10] it was 47 nM. The Emax – broadly, the greatest response seen or fitted, relative to the assay's reference – at Mu-type opioid receptor [7] came out at 49%; in [11], 130%. For the same molecule, the IC50 (in general, the concentration that inhibits the measured activity by half) on Mu-type opioid receptor [8] (read-out: IC50) was 810 nM. On Mu-type opioid receptor [9], the Imax amounted to 32%. For the same molecule, the outcome in [12] was inactive.
Take `CN1CC[C@]23CCCC[C@H]2[C@H]1Cc1ccc(N)cc13`: the inhibition constant (Ki) on Mu-type opioid receptor [1] was 7.9 nM; in experiment [2] it was 110 nM; in [14], 1500 nM. Further, the Selectivity ratio in the experiment listed under Homo sapiens [13] turned out to be 14; in the experiment filed under Homo sapiens [4], 190.
Regarding `Oc1ccccc1CNc1ccc2c(c1)[C@@]13CCCC[C@H]1[C@@H](C2)N(CC1CC1)CC3`, the Ki on Mu-type opioid receptor [1] came to 1.9 nM; in experiment [2], 0.26 nM; in experiment [3], 30 nM. Moreover, the Selectivity ratio in the experiment listed under Homo sapiens [15] came out at 10; in the experiment listed under Homo sapiens [5] it was 150. The EC50 on Mu-type opioid receptor [6] came to 8.8 nM; in [10], 2.3 nM. Further, the Emax stood at 44% on Mu-type opioid receptor [7] and 110% in [11]. Besides, the IC50 at Mu-type opioid receptor [8] (read-out: IC50) worked out at 160 nM. Further, on Mu-type opioid receptor [9], the Imax worked out at 47%. Further, in experiment [12], the result was inactive.
For `COc1ccc2c3c1O[C@H]1C(=O)CC[C@H]4[C@@H](C2)N(C)CC[C@]314`, the inhibition (usually the share of the control response that was lost under treatment) in [16] stood at 37%.
Regarding `Oc1cccc(CNc2ccc3c(c2)C[C@@H]2[C@@H]4CCCC[C@]34CCN2CC2CC2)c1`, the results for the inhibition constant (Ki) (on Mu-type opioid receptor [1]; in experiment [2]) were 150 nM and 0.99 nM, respectively. The inhibition in experiment [16] was 46%. Further, the Selectivity ratio was 150 in the experiment filed under Homo sapiens [15] and over 10000 in the experiment listed under Homo sapiens [5]. The EC50 in experiment [10] is 27 nM. For the same molecule, in experiment [11], the Emax was found to be 160%. Further, the outcome in experiment [12] was inactive.
Consider `CN1CC[C@]23c4c5ccc(NCc6ccc(O)cc6)c4O[C@H]2[C@@H](O)C=C[C@H]3[C@H]1C5`, for which the Ki on Mu-type opioid receptor [1] is 44 nM; in experiment [2], 560 nM. In experiment [16], this molecule came in with an inhibition of 19%. Further, the Selectivity ratio in the experiment filed under Homo sapiens [13] stood at 13; in the experiment filed under Homo sapiens [4] it was 230.
In turn, `COc1cccc(CNc2ccc3c4c2O[C@H]2[C@@H](O)C=C[C@H]5[C@@H](C3)N(C)CC[C@@]452)c1` displayed a Ki in experiment [2] of 500 nM. The molecule further had an inhibition in [16] of 33%.
Turning to `Nc1ccc2c(c1)[C@@]13CCCC[C@H]1[C@@H](C2)N(CC1CCC1)CC3`, the Selectivity ratio was 2 in the experiment filed under Homo sapiens [15] and 100 in the experiment listed under Homo sapiens [5].
As to `Oc1ccc(CNc2ccc3c(c2)[C@@]24CCCC[C@H]2[C@@H](C3)N(CC2CCC2)CC4)cc1`, the inhibitory constant (Ki) amounted to 0.35 nM on Mu-type opioid receptor [1], 2.3 nM in experiment [2] and 120 nM in experiment [3]. Besides, the Selectivity ratio in the experiment listed under Homo sapiens [13] was 7; in the experiment filed under Homo sapiens [4], 340. In addition, the EC50 at Mu-type opioid receptor [6] turned out to be 3.6 nM; in experiment [10], 38 nM. The Emax turned out to be 38% on Mu-type opioid receptor [7] and 130% in experiment [11]. For the same molecule, the IC50 on Mu-type opioid receptor [8] (read-out: IC50) came out at 75 nM. Further, the Imax at Mu-type opioid receptor [9] worked out at 56%. Further, the outcome in experiment [12] was inactive.
Turning to `CN1CC[C@]23c4c5ccc(NCc6cccc(O)c6)c4O[C@H]2[C@@H](O)C=C[C@H]3[C@H]1C5`, the values for the Ki (at Mu-type opioid receptor [1]; in [2]) were 7 nM and 910 nM, respectively. Besides, in experiment [16], the inhibition was determined as 31%. Also, on Mu-type opioid receptor [6], the EC50 turned out to be 550 nM. The IC50 entry on Mu-type opioid receptor [8] (cho) was “Not Active”.
In experiment [2], `CN1CC[C@]23c4c5ccc(NCc6ccccc6O)c4O[C@H]2[C@@H](O)C=C[C@H]3[C@H]1C5` had a Ki of 370 nM. This molecule came in with an inhibition in [16] of 27%.
The molecule `COc1ccc(CNc2ccc3c4c2O[C@H]2[C@@H](O)C=C[C@H]5[C@@H](C3)N(C)CC[C@@]452)cc1` returned an inhibition constant Ki on Mu-type opioid receptor [1] of 60 nM. Besides, the inhibition is 54% in experiment [17] and 12% in [16]. In addition, the Selectivity ratio in the experiment listed under Homo sapiens [13] and in the experiment listed under Homo sapiens [4] was over 160 each time.
In experiment [2], `COc1ccccc1CNc1ccc2c3c1O[C@H]1[C@@H](O)C=C[C@H]4[C@@H](C2)N(C)CC[C@@]341` displayed a Ki of 220 nM. The molecule further came in with an inhibition in experiment [16] of 22%. At Mu-type opioid receptor [8] (cho), the IC50 result was “Not Active”. The Imax result on Mu-type opioid receptor [9] is “inactive”.
For `O=[N+]([O-])c1cccc(CNc2ccc3c(c2)[C@@]24CCCC[C@H]2[C@@H](C3)N(CC2CCC2)CC4)c1`, the Ki on Mu-type opioid receptor [1] came out at 0.43 nM; in experiment [2], 1.1 nM; in experiment [3] it was 150 nM. For the same molecule, the Selectivity ratio was 3 in the experiment filed under Homo sapiens [13] and 350 in the experiment filed under Homo sapiens [4]. Moreover, the EC50 at Mu-type opioid receptor [6] was 1.1 nM; in experiment [10] it was 0.79 nM. Moreover, the Emax was determined as 70% on Mu-type opioid receptor [7] and 140% in experiment [11]. For the same molecule, the IC50 on Mu-type opioid receptor [8] (read-out: IC50) amounted to 6.8 nM. The Imax on Mu-type opioid receptor [9] came to 49%. In experiment [12], the outcome was inactive.
`Nc1ccc2c(c1)[C@@]13CCCC[C@H]1[C@@H](C2)N(CC1CC1)CC3`: the Selectivity ratio in the experiment filed under Homo sapiens [15] amounted to 7; in the experiment filed under Homo sapiens [5], 830.

The record behind these values is ChEMBL document CHEMBL2046406 (J Med Chem, 2012).
